Results on 15 compounds are retold here after paper PMC10962891 (Hepatology Communications, 2024).

Broadly, the EC50 is the concentration at which the effect is half-maximal.

Entries after “also recorded” stand apart in the source; their conditions may differ.

Data set [1] deals with C. difficile. Particulars: cited from earlier work.
For another data set, the system named is microbial composition. Particulars: initial tests; cited from earlier work.
Data set [2] has as its system C. difficile. Particulars: cited from earlier work. The source holds these as a separate data set.
The conditions of data set [3]: mice, considerable dose; cited from earlier work.
The next data set has as its target T1, human FXRα2 (Homo sapiens, UniProt Q96RI1).
T1 sequence (Q96RI1 1-472 isoform Q96RI1-2): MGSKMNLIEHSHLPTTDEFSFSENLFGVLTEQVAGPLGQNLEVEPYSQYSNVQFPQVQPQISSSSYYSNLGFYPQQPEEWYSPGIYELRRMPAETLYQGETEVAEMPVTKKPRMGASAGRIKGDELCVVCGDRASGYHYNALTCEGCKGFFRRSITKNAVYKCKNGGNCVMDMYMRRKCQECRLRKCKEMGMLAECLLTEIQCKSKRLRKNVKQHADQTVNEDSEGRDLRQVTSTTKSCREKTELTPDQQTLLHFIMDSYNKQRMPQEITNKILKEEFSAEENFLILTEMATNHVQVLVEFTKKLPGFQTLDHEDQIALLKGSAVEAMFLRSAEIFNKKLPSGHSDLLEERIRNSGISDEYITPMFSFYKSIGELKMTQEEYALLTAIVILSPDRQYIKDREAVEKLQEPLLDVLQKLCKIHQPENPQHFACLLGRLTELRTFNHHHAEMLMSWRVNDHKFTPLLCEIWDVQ
T1 sequence (P19793 1-462 partner): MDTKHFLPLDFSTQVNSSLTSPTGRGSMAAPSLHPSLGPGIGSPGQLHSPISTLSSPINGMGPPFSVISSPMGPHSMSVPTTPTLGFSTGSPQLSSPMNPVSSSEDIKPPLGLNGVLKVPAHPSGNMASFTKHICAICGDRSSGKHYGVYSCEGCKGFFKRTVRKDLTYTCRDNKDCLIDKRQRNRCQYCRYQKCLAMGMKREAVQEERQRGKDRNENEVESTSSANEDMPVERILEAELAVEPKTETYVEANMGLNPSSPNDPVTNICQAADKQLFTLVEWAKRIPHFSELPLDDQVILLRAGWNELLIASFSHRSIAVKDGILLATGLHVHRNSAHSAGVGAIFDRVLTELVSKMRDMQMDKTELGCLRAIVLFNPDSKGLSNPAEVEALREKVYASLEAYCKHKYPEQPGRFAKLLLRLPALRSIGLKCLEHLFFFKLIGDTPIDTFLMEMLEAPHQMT
The data set can be described thus: FXR luciferase reporter assay in 293T cells transfected with FXRα2. In kind it is cell-based. To be noted: for EC50: read-out: EC50 for FXR (cell-based reporter assay, composite EC50), second column entry, 293T cells expressing FXRα2, RXRα, ASBT, repeated thrice for L-TyrCDCA only. Summed up:
(§1)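 293T cells (70–80% confluent) were co-transfected by lipofection with FXRα2 or FXRα4 (10 ng), RXRα (2 ng), an Shp-element firefly reporter (5 ng), Renilla pRL-TK (2 ng), ASBT or NTCP (0 or 1 ng) and GFP filler to 100 ng. After 24 h, cells received 0.1% DMSO, a 10 µM positive control, or test compounds in serum-free medium for 24 h. Firefly:Renilla ratios were set relative to DMSO; quadruplicates, 3 independent runs.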
A general note: A reporter such as luciferase makes a cellular process visible.

Data set [4] concerns the target T2, human TGR5 (Homo sapiens, UniProt Q8TDU6).
T2 sequence (Q8TDU6 1-330): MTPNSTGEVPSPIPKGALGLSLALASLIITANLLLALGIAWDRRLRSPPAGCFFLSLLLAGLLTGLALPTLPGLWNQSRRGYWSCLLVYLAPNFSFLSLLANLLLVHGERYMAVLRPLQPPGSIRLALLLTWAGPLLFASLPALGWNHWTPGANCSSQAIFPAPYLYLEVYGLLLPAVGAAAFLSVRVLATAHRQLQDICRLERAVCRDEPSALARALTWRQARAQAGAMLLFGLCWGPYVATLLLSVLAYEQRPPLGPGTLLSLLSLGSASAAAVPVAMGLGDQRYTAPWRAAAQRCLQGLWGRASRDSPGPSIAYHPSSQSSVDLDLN
The data set can be described thus: cell-based.

For the next data set, the system named is RAW264.7 cells. The data set can be described thus: LPS-induced cytokine release. It is filed as cell-based, murine. To be noted: then 3 ng/mL LPS 23 h; for effect on LPS-enhanced medium levels of TNFα and IL-6: 100 µM pretreatment 1 h. Summed up: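 RAW264.7 cells at 70–80% confluency were pretreated 1 h in serum-free medium with 0.1% DMSO, a 50 µM positive control, or test compounds. LPS (E. coli O128:B12, 3 ng/mL) was then added for 23 h. Cleared supernatants (300 g, 10 min) were assayed for IL-6 and TNFα by ELISA, normalized to cellular protein. Quadruplicates; three repeats.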

The next data set concerns the target T3, human FXRα4 (Homo sapiens, UniProt Q96RI1).
T3 sequence (Q96RI1 1-482 isoform Q96RI1-4): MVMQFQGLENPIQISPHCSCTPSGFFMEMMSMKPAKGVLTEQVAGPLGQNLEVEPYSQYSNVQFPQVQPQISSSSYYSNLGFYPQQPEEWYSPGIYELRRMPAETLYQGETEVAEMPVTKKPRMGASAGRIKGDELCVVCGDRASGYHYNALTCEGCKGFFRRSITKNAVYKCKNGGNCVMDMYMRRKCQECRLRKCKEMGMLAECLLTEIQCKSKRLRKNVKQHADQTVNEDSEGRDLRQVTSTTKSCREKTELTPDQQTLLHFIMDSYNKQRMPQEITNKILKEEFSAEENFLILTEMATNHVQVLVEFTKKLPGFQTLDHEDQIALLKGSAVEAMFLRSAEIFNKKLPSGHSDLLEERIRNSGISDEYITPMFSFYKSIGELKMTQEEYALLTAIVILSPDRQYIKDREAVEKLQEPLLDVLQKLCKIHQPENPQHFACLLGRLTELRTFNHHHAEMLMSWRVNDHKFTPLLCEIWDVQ
T3 sequence (P19793 1-462 partner): T1 sequence (P19793 1-462 partner)
The experiment in a line: FXR luciferase reporter assay in 293T cells transfected with FXRα4. It is filed as cell-based. To be noted: 10 µM, cells overexpressing FXRα4, independent of bile salt importer. The method in brief:
as §1

Data set [5] has as its target T2, human TGR5. It is filed as cell-based. Particulars: 10 µM positive control, 293T cells -/+ TGR5 overexpression.

Regarding `C[C@H](CCC(=O)N[C@@H](Cc1ccc(O)cc1)C(=O)O)[C@H]1CC[C@H]2[C@@H]3[C@H](O)C[C@@H]4C[C@H](O)CC[C@]4(C)[C@H]3C[C@H](O)[C@]12C` [TyrCA, tyrosocholic acid], the “growth of C. difficile” value in the data set on C. difficile [1] is recorded as “not inhibited”. The “effect on microbial composition in vitro” value in the data set on microbial composition is “did not affect”. The “spore germination of C. difficile” value in the data set on C. difficile [2] is on record as “inhibit”. In data set [3], the “detection in portal blood or bile after repeated oral gavage” value is listed as “failure to detect; also recorded: did not lead to detection”. On to `C[C@H](CCC(=O)N[C@H](Cc1ccc(O)cc1)C(=O)O)[C@H]1CC[C@H]2[C@@H]3[C@H](O)C[C@@H]4C[C@H](O)CC[C@]4(C)[C@H]3C[C@H](O)[C@]12C` [D-TyrCA, D-Tyrosocholic acid], for which the EC50 at human FXRα2 was 9.9 µM.

In turn, `C[C@H](CCC(=O)NCCS(=O)(=O)O)[C@H]1CC[C@H]2[C@@H]3[C@H](O)C[C@@H]4C[C@H](O)CC[C@]4(C)[C@H]3C[C@H](O)[C@]12C` [TCA, Taurocholic acid] yielded an EC50 on human TGR5 [4] of 277 ± 16.6 µM. For `C[C@H](CCC(=O)N[C@@H](Cc1ccc(O)cc1)C(=O)O)[C@H]1CC[C@H]2[C@@H]3[C@H](O)C[C@@H]4C[C@H](O)CC[C@]4(C)[C@H]3C[C@H](O)[C@]12C` [L-TyrCA, L-Tyrosocholic acid], the EC50 at human FXRα2 was 46.3 µM. The “affinity for FXRα2 relative to D/L-TyrCDCA (fold lower)” value on human FXRα2 (reporter cells expressing uptake transporter) was determined as 6 fold.

Take `CC(CCC(=O)NCC(=O)O)C1CCC2C3C(O)CC4CC(O)CCC4(C)C3CCC12C` (centres unmarked) [GCDCA, glycochenodeoxycholic acid]: a half-maximal effect at human TGR5 [4] (EC50) was put at 29.4 ± 0.9 µM. Regarding `C[C@H](CCC(=O)N[C@@H](Cc1ccccc1)C(=O)O)[C@H]1CC[C@H]2[C@@H]3[C@@H](O)[C@@H](O)[C@@H]4C[C@H](O)CC[C@]4(C)[C@H]3CC[C@]12C` [Pheβ muricholic acid], in the data set on C. difficile [2], the “spore germination of C. difficile” value was “inhibit”.

Consider `C[C@H](CCC(=O)N[C@@H](Cc1ccc(O)cc1)C(=O)O)[C@H]1CC[C@H]2[C@@H]3[C@H](O)C[C@@H]4C[C@H](O)CC[C@]4(C)[C@H]3CC[C@]12C` [L-TyrCDCA, L-Tyrosochenodeoxycholic acid], for which the EC50 at human FXRα2 amounted to 7.8 µM.

Compound `C[C@H](CCC(=O)NCC(=O)O)[C@H]1CC[C@H]2[C@@H]3[C@H](O)C[C@@H]4C[C@H](O)CC[C@]4(C)[C@H]3C[C@H](O)[C@]12C` [GCA, glycocholic acid] yielded an EC50 on human TGR5 [4] of 342 ± 26.7 µM. Consider `C[C@H](CCC(=O)NCCS(=O)(=O)O)[C@H]1CC[C@H]2[C@@H]3CC[C@@H]4C[C@H](O)CC[C@]4(C)[C@H]3CC[C@]12C` [TLCA, taurolithocholic acid, reference compound], for which, in the data set on RAW264.7 cells (50 µM pretreatment 1 h), the “change of LPS-induced IL-6 level” value is reported as -4.6 fold and the “change of LPS-induced TNFα level” value is reported as -3.6 fold. As for `C[C@H](CCC(=O)N[C@@H](Cc1ccccc1)C(=O)O)[C@H]1CC[C@H]2[C@@H]3[C@H](O)C[C@@H]4C[C@H](O)CC[C@]4(C)[C@H]3C[C@H](O)[C@]12C` [PheCA, phenylalanocholic acid], in the data set on C. difficile [1], the “growth of C. difficile” value is “not inhibited”. In addition, the “effect on microbial composition in vitro” value in the data set with microbial composition was “did not affect”. Moreover, the “effect on LPS-enhanced medium levels of TNFα and IL-6” value in the data set with RAW264.7 cells was “counteracted”. For the same compound, the “spore germination of C. difficile” value in the data set with C. difficile [2] is recorded as “inhibit”.

For `C[C@H](CCC(=O)N[C@@H](Cc1ccccc1)C(=O)O)[C@H]1CC[C@H]2[C@@H]3[C@H](O)C[C@@H]4C[C@H](O)CC[C@]4(C)[C@H]3CC[C@]12C` [PheCDCA, phenylalanochenodeoxycholic acid], the “effect on LPS-enhanced medium levels of TNFα and IL-6” value in the data set on RAW264.7 cells was “counteracted”.

Take `CC[C@H]1[C@@H](O)[C@@H]2[C@H](CC[C@]3(C)[C@@H]([C@H](C)CCC(=O)O)CC[C@@H]23)[C@@]2(C)CC[C@@H](O)C[C@@H]12` [OCA, obeticholic acid, reference compound]: on human FXRα2 (10 µM, FXRα2/RXRα, no transporter), the “FXR reporter activation in mock-transfected cells (-OSTαβ)” value was “able to activate FXR”. The FXR reporter activation entry on human FXRα2 (10 µM, cells overexpressing FXRα2, independent of bile salt importer) is “strongly activated”; at human FXRα4, “strongly activated”. Consider `C=C[C@@]1(C)CC(=O)[C@]2(O)[C@@]3(C)[C@@H](O)CCC(C)(C)[C@@H]3[C@H](O)[C@H](OC(C)=O)[C@@]2(C)O1` [forskolin, Forskolin A], for which the “activation of cAMP-driven reporter” value at human TGR5 [5] is given as “activated the reporter independent of TGR5 overexpression”. With `CC(C)C[C@H](NC(=O)CC[C@@H](C)[C@H]1CC[C@H]2[C@@H]3[C@H](O)C[C@@H]4C[C@H](O)CC[C@]4(C)[C@H]3C[C@H](O)[C@]12C)C(=O)O` [LeuCA, leucocholic acid], in the data set on microbial composition, the “effect on microbial composition in vitro” value is on record as “did not affect”. In addition, the “detection in portal blood or bile after repeated oral gavage” value in data set [3] is recorded as “failure to detect; also recorded: did not lead to detection”. For the compound `C[C@H](CCC(=O)N[C@H](Cc1ccc(O)cc1)C(=O)O)[C@H]1CC[C@H]2[C@@H]3[C@H](O)C[C@@H]4C[C@H](O)CC[C@]4(C)[C@H]3CC[C@]12C` [D-TyrCDCA, D-Tyrosochenodeoxycholic acid], the EC50 at human FXRα2 is 6.8 µM.
